Experimental data reported in ChEMBL document CHEMBL1212777, “Novel VIM metallo-beta-lactamase variant from clinical isolates of Enterobacteriaceae from Algeria” (2010).
≈ marks a conversion by molar mass, not a printed value.

What was measured:
Assay type in all cases: functional
Providencia stuartii [1] = assay: Antimicrobial activity against Providencia stuartii 6858 strain expressing beta-lactamase VIM-19 by microdilution method
Outline: (§1)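 Clinical isolates from intensive care patients. MICs by dilution on Mueller-Hinton agar, inoculum 10^4 CFU per spot, read after growth and interpreted by CA-SFM guidelines. Where the line names an inhibitor, it was held at a fixed level: clavulanic acid 2 μg/ml, tazobactam 4 μg/ml, or EDTA 0.4 mM.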

Escherichia coli [2] = assay: Antimicrobial activity against Escherichia coli DH5alpha harbouring plasmid BK-VIM-19 expressing beta-lactamase VIM-19 by microdilution method
Outline: (§2)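 MIC by dilution on Mueller-Hinton agar, inoculum 10^4 CFU per spot, interpreted by CA-SFM guidelines. Inhibitor combinations where tested: clavulanic acid 2 μg/ml, tazobactam 4 μg/ml, EDTA 0.4 mM. Transconjugants came from rifampin-resistant E. coli C600 selected on rifampin 300 μg/ml plus cefotaxime 0.5 μg/ml. Transformants came from electroporation into E. coli DH5α selected on cefotaxime 0.5 μg/ml.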

Escherichia coli [3] = assay: Antimicrobial activity against Escherichia coli DH5alpha harbouring plasmid BK-VIM-19 expressing beta-lactamase VIM-19 by microdilution method in presence of 0.4 mM EDTA; outline: as §2
Escherichia coli [4] = assay: Antimicrobial activity against Escherichia coli 138 expressing beta-lactamase VIM-19 by microdilution method; outline: as §1
Klebsiella pneumoniae [5] = assay: Antimicrobial activity against Klebsiella pneumoniae 2878 strain expressing beta-lactamase VIM-19 […] in presence of 0.4 mM EDTA
Klebsiella pneumoniae [6] = assay: Antimicrobial activity against Klebsiella pneumoniae 6828 strain expressing beta-lactamase VIM-19 by microdilution method; outline: as §1
Escherichia coli [7] = assay: Antimicrobial activity against Escherichia coli harbouring plasmid BK-CMV expressing beta-lactamase VIM-19 by microdilution method; outline: as §2
Escherichia coli [8] = assay: Antimicrobial activity against Escherichia coli DH5alpha 2878 transformant expressing beta-lactamase VIM-19 by microdilution method in presence of 0.4 mM EDTA; outline: as §2
Escherichia coli [9] = assay: Antimicrobial activity against Escherichia coli DH5alpha 2878 transformant expressing beta-lactamase VIM-19 by microdilution method; outline: as §2
Providencia stuartii [10] = assay: Antimicrobial activity against Providencia stuartii 6858 strain expressing beta-lactamase VIM-19 by microdilution method in presence of 0.4 mM EDTA; outline: as §1
Escherichia coli [11] = assay: Antimicrobial activity against Escherichia coli 2603 strain expressing beta-lactamase VIM-19 by microdilution method in presence of 0.4 mM EDTA; outline: as §1
Escherichia coli [12] = assay: Antimicrobial activity against Escherichia coli 138 expressing beta-lactamase VIM-19 by microdilution method in presence of 0.4 mM EDTA; outline: as §2
Klebsiella pneumoniae [13] = assay: Antimicrobial activity against Klebsiella pneumoniae 2878 strain expressing beta-lactamase VIM-19 by microdilution method; outline: as §1
Escherichia coli [14] = assay: Antimicrobial activity against Escherichia coli C600 2878 transconjugate expressing beta-lactamase VIM-19 by microdilution method; outline: as §2
Escherichia coli [15] = assay: Antimicrobial activity against Escherichia coli 2603 strain expressing beta-lactamase VIM-19 by microdilution method; outline: as §1
Klebsiella pneumoniae [16] = assay: Antimicrobial activity against Klebsiella pneumoniae 6828 strain expressing beta-lactamase VIM-19 by microdilution method in presence of 0.4 mM EDTA; outline: as §1
Escherichia coli [17] = assay: Antimicrobial activity against Escherichia coli harbouring plasmidBK-CMV expressing beta-lactamase VIM-19 […] in presence of 0.4 mM EDTA
Escherichia coli [18] = assay: Antimicrobial activity against Escherichia coli C600 2878 transconjugate expressing beta-lactamase VIM-19 by microdilution method in presence of 0.4 mM EDTA
Outline: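 Rifampin-resistant E. coli C600 recipient mated with the clinical strain. Transconjugants were selected on agar with rifampin 300 μg/ml plus cefotaxime 0.5 μg/ml. MICs by dilution on Mueller-Hinton agar, inoculum 10^4 CFU per spot, CA-SFM interpretation. Inhibitor at a fixed level: clavulanic acid 2 μg/ml or EDTA 0.4 mM.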

Escherichia coli [19] = assay: Antimicrobial activity against Escherichia coli 138 expressing beta-lactamase VIM-19 by microdilution method in presence of 4 ug/ml Tazobactam; outline: as §2
Escherichia coli [20] = assay: Antimicrobial activity against Escherichia coli C600 2878 transconjugate expressing beta-lactamase VIM-19 by microdilution method in presence of 4 ug/ml Tazobactam; outline: as §2
Klebsiella pneumoniae [21] = assay: Antimicrobial activity against Klebsiella pneumoniae 6828 strain expressing beta-lactamase VIM-19 […] in presence of 4 ug/ml Tazobactam
Escherichia coli [22] = assay: Antimicrobial activity against Escherichia coli harbouring plasmidBK-CMV expressing beta-lactamase VIM-19 […] in presence of 4 ug/ml Tazobactam
Escherichia coli [23] = assay: Antimicrobial activity against Escherichia coli 2603 strain expressing beta-lactamase VIM-19 […] in presence of 4 ug/ml Tazobactam
Klebsiella pneumoniae [24] = assay: Antimicrobial activity against Klebsiella pneumoniae 2878 strain expressing beta-lactamase VIM-19 by microdilution method in presence of 4 ug/ml Tazobactam; outline: as §1
Escherichia coli [25] = assay: Antimicrobial activity against Escherichia coli DH5alpha harbouring plasmid BK-VIM-19 expressing beta-lactamase VIM-19 by microdilution method in presence of 4 ug/ml Tazobactam; outline: as §2
Providencia stuartii [26] = assay: Antimicrobial activity against Providencia stuartii 6858 strain expressing beta-lactamase VIM-19 by microdilution method in presence of 4 ug/ml Tazobactam; outline: as §1
Escherichia coli [27] = assay: Antimicrobial activity against Escherichia coli DH5alpha 2878 transformant expressing beta-lactamase VIM-19 […] in presence of 4 ug/ml Tazobactam

SMILES	MIC (Providencia stuartii [1]) [µg/mL]	MIC (Escherichia coli [2]) [µg/mL]	MIC (Escherichia coli [3]) [µg/mL]	MIC (Escherichia coli [4]) [µg/mL]	MIC (Klebsiella pneumoniae [5]) [µg/mL]	MIC (Klebsiella pneumoniae [6]) [µg/mL]	MIC (Escherichia coli [7]) [µg/mL]	MIC (Escherichia coli [8]) [µg/mL]	MIC (Escherichia coli [9]) [µg/mL]	MIC (Providencia stuartii [10]) [µg/mL]	MIC (Escherichia coli [11]) [µg/mL]	MIC (Escherichia coli [12]) [µg/mL]	MIC (Klebsiella pneumoniae [13]) [µg/mL]	MIC (Escherichia coli [14]) [µg/mL]	MIC (Escherichia coli [15]) [µg/mL]	MIC (Klebsiella pneumoniae [16]) [µg/mL]	MIC (Escherichia coli [17]) [µg/mL]	also measured
CC(C)(O/N=C(\C(=O)N[C@@H]1C(=O)N2C(C(=O)[O-])=C(C[n+]3ccccc3)CS[C@H]12)c1csc(N)n1)C(=O)O [CEFTAZIDIME]	64 (≈ 117 µM)	32 (≈ 58.5 µM)	0.12	512 (≈ 937 µM)	8	64 (≈ 117 µM)	0.12 (≈ 0.22 µM)	8	128 (≈ 234 µM)	4	16	128	128 (≈ 234 µM)	32 (≈ 58.5 µM)	128 (≈ 234 µM)	8	0.12	
CO/N=C(\C(=O)N[C@@H]1C(=O)N2C(C(=O)O)=C(COC(N)=O)CS[C@H]12)c1ccco1 [CEFUROXIME]	1020 (≈ 2410 µM)	1020 (≈ 2410 µM)		> 1020		1020 (≈ 2410 µM)	4 (≈ 9.43 µM)		1020 (≈ 2410 µM)				1020 (≈ 2410 µM)	512 (≈ 1210 µM)	> 1020			
CC(=O)OCC1=C(C(=O)O)N2C(=O)[C@@H](NC(=O)Cc3cccs3)[C@H]2SC1 [CEPHALOTHIN]	> 2050	1020 (≈ 2580 µM)		> 2050		2050 (≈ 5170 µM)	4 (≈ 10.1 µM)		2050 (≈ 5170 µM)				> 2050	1020 (≈ 2580 µM)	2050 (≈ 5170 µM)			
C[C@@H](O)[C@H]1C(=O)N2C(C(=O)O)=C(SCCNC=N)C[C@H]12 [IMIPENEM ANHYDROUS]	16 (≈ 53.4 µM)	16 (≈ 53.4 µM)	< 0.12	32 (≈ 107 µM)	0.5	4 (≈ 13.4 µM)		< 0.12	8 (≈ 26.7 µM)	0.5	0.25	0.5	64 (≈ 214 µM)	4 (≈ 13.4 µM)	16 (≈ 53.4 µM)	< 0.12	< 0.12	MIC (Escherichia coli [18]): < 0.12 µg/mL
C[C@@H](O)[C@H]1C(=O)N2C(C(=O)O)=C(S[C@@H]3CN[C@H](C(=O)N(C)C)C3)[C@H](C)[C@H]12 [MEROPENEM]	8 (≈ 20.9 µM)	8 (≈ 20.9 µM)	< 0.12	16 (≈ 41.7 µM)	< 0.12	4 (≈ 10.4 µM)	< 0.12	< 0.12	8 (≈ 20.9 µM)	< 0.12	< 0.12	< 0.12	32 (≈ 83.4 µM)	1 (≈ 2.61 µM)	8 (≈ 20.9 µM)	< 0.12	< 0.12	MIC (Escherichia coli [18]): < 0.12 µg/mL
CCN1CCN(C(=O)N[C@@H](C(=O)N[C@@H]2C(=O)N3[C@@H]2SC(C)(C)[C@@H]3C(=O)O)c2ccccc2)C(=O)C1=O [PIPERACILLIN]	256 (≈ 495 µM)	512 (≈ 989 µM)		> 2050		1020 (≈ 1980 µM)	2 (≈ 3.86 µM)		1020 (≈ 1980 µM)				2050 (≈ 3960 µM)	512 (≈ 989 µM)	> 2050			MIC (Escherichia coli [19]): 2050 µg/mL; MIC (Escherichia coli [20]): 512 µg/mL; MIC (Klebsiella pneumoniae [21]): 1020 µg/mL; MIC (Escherichia coli [22]): 2 µg/mL; MIC (Escherichia coli [23]): 1020 µg/mL; MIC (Klebsiella pneumoniae [24]): 2050 µg/mL; MIC (Escherichia coli [25]): 512 µg/mL; MIC (Providencia stuartii [26]): 256 µg/mL; MIC (Escherichia coli [27]): 1020 µg/mL
CC1(C)S[C@@H]2[C@H](NC(=O)[C@H](C(=O)O)c3ccsc3)C(=O)N2[C@H]1C(=O)O [TICARCILLIN]	> 2050	> 2050		> 2050		> 2050	2 (≈ 5.2 µM)		> 2050				> 2050	> 2050	> 2050			
